ChEMBL document CHEMBL1240350, “In vitro activity of CEM-101 against Streptococcus pneumoniae and Streptococcus pyogenes with defined macrolide resistance mechanisms” (Antimicrob Agents Chemother, 2010)
Values after ≈ are worked out from the molar mass of the structure shown.

Tests used:
Format in all cases: functional
[1] = system: Streptococcus pyogenes; assay: Antibacterial activity against Streptococcus pyogenes harboring erm(B) gene after overnight incubation by agar dilution method
Summary of the method: (§1)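 Clinical isolates collected 1998–2008, with macrolide-resistance genes confirmed by PCR. MICs by agar dilution on Mueller-Hinton agar with 5% sheep blood. Inoculum 10^4 CFU/spot, incubated overnight at 35°C in ambient air. S. pneumoniae ATCC 49619 was the quality-control strain in every run.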

[2] = system: Streptococcus pneumoniae; assay: Antibacterial activity against penicillin-resistant Streptococcus pneumoniae after overnight incubation by agar dilution method
Summary of the method: (§2)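 Agar dilution on Mueller-Hinton agar supplemented with 5% sheep blood. Inoculum 10^4 CFU/spot, incubated overnight at 35°C in ambient air. Test strains were clinical pneumococcal isolates. S. pneumoniae ATCC 49619 was included as the quality control strain in each run. MIC range, MIC50 and MIC90 were reported for each susceptibility category.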

[3] = system: Streptococcus pyogenes; assay: Antibacterial activity against Streptococcus pyogenes harboring mutation in L4 ribosomal protein after overnight incubation by agar dilution method; summary of the method: as §1
[4] = system: Streptococcus pneumoniae; assay: Antibacterial activity against macrolide-resistant Streptococcus pneumoniae harboring mef(A) gene after overnight incubation by agar dilution method
Summary of the method: (§3)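 Agar dilution MICs on Mueller-Hinton agar with 5% sheep blood. Inoculum 10^4 CFU/spot, incubated overnight at 35°C in ambient air. Clinical S. pneumoniae or group A streptococcal isolates; resistance genotypes (erm(B), erm(A), mef(A)/mef(E)) were assigned by PCR. S. pneumoniae ATCC 49619 served as QC strain in each run. Range, MIC50 and MIC90 reported per phenotype group.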

[5] = system: Streptococcus pneumoniae; assay: Antibacterial activity against penicillin-susceptible Streptococcus pneumoniae after overnight incubation by agar dilution method; summary of the method: as §2
[6] = system: Streptococcus pneumoniae; assay: Antibacterial activity against macrolide-resistant Streptococcus pneumoniae harboring erm(B) and mef(A) gene after overnight incubation by agar dilution method; summary of the method: as §3
[7] = system: Streptococcus pneumoniae; assay: Antibacterial activity against Streptococcus pneumoniae harboring erm(B) gene after overnight incubation by agar dilution method; summary of the method: as §1
[8] = system: Streptococcus pyogenes; assay: Antibacterial activity against macrolide-resistant Streptococcus pyogenes harboring erm(A) gene after overnight incubation by agar dilution method; summary of the method: as §3
[9] = system: Streptococcus pneumoniae; assay: Antibacterial activity against Streptococcus pneumoniae harboring erm(B) and mef(A) gene after overnight incubation by agar dilution method; summary of the method: as §1
[10] = system: Streptococcus pneumoniae; assay: Antibacterial activity against macrolide-resistant Streptococcus pneumoniae harboring erm(B) gene after overnight incubation by agar dilution method; summary of the method: as §3
[11] = system: Streptococcus pneumoniae; assay: Antibacterial activity against Streptococcus pneumoniae harboring mutation in L4 ribosomal protein after overnight incubation by agar dilution method; summary of the method: as §1
[12] = system: Streptococcus pneumoniae; assay: Antibacterial activity against macrolide-resistant Streptococcus pneumoniae harboring mutation in L4 ribosomal protein after overnight incubation by agar dilution method; summary of the method: as §3
[13] = system: Streptococcus pyogenes; assay: Antibacterial activity against macrolide-resistant Streptococcus pyogenes harboring erm(B) gene after overnight incubation by agar dilution method; summary of the method: as §3
[14] = system: Streptococcus pyogenes; assay: Antibacterial activity against macrolide-susceptible Streptococcus pyogenes after overnight incubation by agar dilution method
Summary of the method: (§4)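 Agar dilution on Mueller-Hinton agar supplemented with 5% sheep blood, inoculum 10^4 CFU/spot, read after overnight incubation at 35°C in ambient air. Clinical isolates with defined genotypes; S. pneumoniae ATCC 49619 quality control strain included in each run. MIC50/MIC90 are MICs inhibiting 50% and 90% of isolates.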

[15] = system: Streptococcus pyogenes; assay: Antibacterial activity against Streptococcus pyogenes harboring erm(A) gene after overnight incubation by agar dilution method; summary of the method: as §1
[16] = system: Streptococcus pyogenes; assay: Antibacterial activity against macrolide-resistant Streptococcus pyogenes harboring mef(A) gene after overnight incubation by agar dilution method; summary of the method: as §3
[17] = system: Streptococcus pyogenes; assay: Antibacterial activity against Streptococcus pyogenes harboring mef(A) gene after overnight incubation by agar dilution method; summary of the method: as §1
[18] = system: Streptococcus pneumoniae; assay: Antibacterial activity against quinolone-resistant Streptococcus pneumoniae after overnight incubation by agar dilution method; summary of the method: as §2
[19] = system: Streptococcus pneumoniae; assay: Antibacterial activity against macrolide-susceptible Streptococcus pneumoniae after overnight incubation by agar dilution method; summary of the method: as §3
[20] = system: Streptococcus pneumoniae; assay: Antibacterial activity against Streptococcus pneumoniae harboring mutation in 23S rRNA after overnight incubation by agar dilution method; summary of the method: as §1
[21] = system: Streptococcus pneumoniae; assay: Antibacterial activity against quinolone-susceptible Streptococcus pneumoniae after overnight incubation by agar dilution method; summary of the method: as §2
[22] = system: Streptococcus pneumoniae; assay: Antibacterial activity against penicillin-intermediate Streptococcus pneumoniae after overnight incubation by agar dilution method; summary of the method: as §4
[23] = system: Streptococcus pneumoniae; assay: Antibacterial activity against Streptococcus pneumoniae harboring mef(A) gene after overnight incubation by agar dilution method; summary of the method: as §1
[24] = system: Streptococcus pneumoniae; assay: Antibacterial activity against Streptococcus pneumoniae harboring erm(A) gene after overnight incubation by agar dilution method; summary of the method: as §1

C[C@H]1COc2c(N3CCN(C)CC3)c(F)cc3c(=O)c(C(=O)O)cn1c23.C[C@H]1COc2c(N3CCN(C)CC3)c(F)cc3c(=O)c(C(=O)O)cn1c23.O [LEVOFLOXACIN]
MIC50 [1]: 0.5 µg/mL | MIC90 [1]: 1 µg/mL | MIC50 [2]: 1 µg/mL | MIC90 [2]: 2 µg/mL | MIC [3]: 0.5 µg/mL | MIC50 [4]: 1 µg/mL | MIC90 [4]: 2 µg/mL | MIC50 [5]: 1 µg/mL | MIC90 [5]: 16 µg/mL | MIC50 [6]: 1 µg/mL | MIC90 [6]: 16 µg/mL | MIC50 [7]: 1 µg/mL | MIC90 [7]: 2 µg/mL | MIC50 [8]: 0.5 µg/mL | MIC90 [8]: 1 µg/mL | MIC50 [9]: 1 µg/mL | MIC90 [9]: 16 µg/mL | MIC50 [10]: 1 µg/mL | MIC90 [10]: 2 µg/mL | MIC50 [11]: 1 µg/mL | MIC90 [11]: 2 µg/mL | MIC50 [12]: 1 µg/mL | MIC90 [12]: 2 µg/mL | MIC50 [13]: 0.5 µg/mL | MIC90 [13]: 1 µg/mL | MIC50 [14]: 0.5 µg/mL | MIC90 [14]: 0.5 µg/mL | MIC50 [15]: 0.5 µg/mL | MIC90 [15]: 1 µg/mL | MIC50 [16]: 0.5 µg/mL | MIC90 [16]: 1 µg/mL | MIC50 [17]: 0.5 µg/mL | MIC90 [17]: 1 µg/mL | MIC50 [18]: 16 µg/mL | MIC90 [18]: 16 µg/mL | MIC50 [19]: 1 µg/mL | MIC90 [19]: 16 µg/mL | MIC [20]: 0.06 µg/mL | MIC50 [21]: 1 µg/mL | MIC90 [21]: 2 µg/mL | MIC50 [22]: 1 µg/mL | MIC90 [22]: 2 µg/mL | MIC50 [23]: 1 µg/mL | MIC90 [23]: 2 µg/mL

CC1(C)S[C@@H]2[C@H](NC(=O)Cc3ccccc3)C(=O)N2[C@H]1C(=O)O [PENICILLIN G]
MIC50 [1]: 0.015 µg/mL (≈ 0.0449 µM) | MIC90 [1]: 0.015 µg/mL (≈ 0.0449 µM) | MIC50 [2]: 4 µg/mL (≈ 12 µM) | MIC90 [2]: 8 µg/mL (≈ 23.9 µM) | MIC [3]: 0.015 µg/mL (≈ 0.0449 µM) | MIC50 [4]: 0.125 µg/mL (≈ 0.374 µM) | MIC90 [4]: 4 µg/mL (≈ 12 µM) | MIC [24]: 0.03 µg/mL (≈ 0.0897 µM) | MIC50 [5]: 0.03 µg/mL (≈ 0.0897 µM) | MIC90 [5]: 0.06 µg/mL (≈ 0.179 µM) | MIC50 [6]: 2 µg/mL (≈ 5.98 µM) | MIC90 [6]: 4 µg/mL (≈ 12 µM) | MIC50 [7]: 1 µg/mL (≈ 2.99 µM) | MIC90 [7]: 4 µg/mL (≈ 12 µM) | MIC50 [8]: 0.015 µg/mL (≈ 0.0449 µM) | MIC90 [8]: 0.015 µg/mL (≈ 0.0449 µM) | MIC50 [9]: 2 µg/mL (≈ 5.98 µM) | MIC90 [9]: 4 µg/mL (≈ 12 µM) | MIC50 [10]: 1 µg/mL (≈ 2.99 µM) | MIC90 [10]: 4 µg/mL (≈ 12 µM) | MIC50 [11]: 4 µg/mL (≈ 12 µM) | MIC90 [11]: 16 µg/mL (≈ 47.8 µM) | MIC50 [12]: 4 µg/mL (≈ 12 µM) | MIC90 [12]: 16 µg/mL (≈ 47.8 µM) | MIC50 [13]: 0.015 µg/mL (≈ 0.0449 µM) | MIC90 [13]: 0.015 µg/mL (≈ 0.0449 µM) | MIC50 [14]: 0.015 µg/mL (≈ 0.0449 µM) | MIC90 [14]: 0.015 µg/mL (≈ 0.0449 µM) | MIC50 [15]: 0.015 µg/mL (≈ 0.0449 µM) | MIC90 [15]: 0.015 µg/mL (≈ 0.0449 µM) | MIC50 [16]: 0.015 µg/mL (≈ 0.0449 µM) | MIC90 [16]: 0.03 µg/mL (≈ 0.0897 µM) | MIC50 [17]: 0.015 µg/mL (≈ 0.0449 µM) | MIC90 [17]: 0.03 µg/mL (≈ 0.0897 µM) | MIC50 [18]: 0.25 µg/mL (≈ 0.748 µM) | MIC90 [18]: 4 µg/mL (≈ 12 µM) | MIC50 [19]: 1 µg/mL (≈ 2.99 µM) | MIC90 [19]: 2 µg/mL (≈ 5.98 µM) | MIC [20]: 0.015 µg/mL (≈ 0.0449 µM) | MIC50 [21]: 1 µg/mL (≈ 2.99 µM) | MIC90 [21]: 4 µg/mL (≈ 12 µM) | MIC50 [22]: 0.5 µg/mL (≈ 1.5 µM) | MIC90 [22]: 1 µg/mL (≈ 2.99 µM) | MIC50 [23]: 0.125 µg/mL (≈ 0.374 µM) | MIC90 [23]: 4 µg/mL (≈ 12 µM)
